Series [1] addresses Transcriptional coactivator YAP1 (Homo sapiens) (UniProt P46937). The experiment in a line: Induction of YAP1 phosphorylation at S109 residue in human H322 cells harboring SMARCA4 mutant at 0.1 uM incubated for 96 hrs by immunoblot analysis. It is filed as cell-based. The settings on record: filed as activator. Background: In western blotting, separated proteins are transferred to a membrane and probed.

A short description of series [2]: Toxicity in female athymic nude mouse xenografted with human NCI-H2030 cells harboring SMARCA4 mutant assessed as change in body weight at 5 mg/kg, po administered once daily via gavage for 17 days relative to control. It is filed as organism-based. The settings on record: in vivo, 408 h, time 17 day. An outline of the steps:
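10 × 10^6 H2030 cells in PBS:Matrigel 1:1, 200 μL, injected subcutaneously into flanks of 6–8-week-old females. Randomized at mean tumor volume <200 mm3. Oral gavage once daily in 10% DMSO, 40% PEG300, 1% Tween-80, 49% saline. Caliper tumor volume and body weight monitored, mean ± SEM.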
In general terms: Xenograft models place foreign cells or tissue in a host animal.

Series [3] relates to NCI-H2030. Kind of series: Inhibition of ERK phosphorylation in human NCI-H2030 cells harboring KRAS G12C mutant/SMARCA4 mutant assessed as reduction in p-ERK level at 1.25 uM incubated for 48 hrs in presence of sotorasib by Western blotting analysis. The series is classed as cell-based.
Series [4] can be described thus: Half life in male CD-1 (ICR) mouse at 25 mg/kg, po measured up to 24 hrs by LC-MS/MS analysis. The series is classed as ADME, organism-based. The settings on record: in vivo. An outline of the steps:
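Single 25 mg/kg dose. IP vehicle was 5% DMSO/5% solutol/90% water at 1.25 mg/mL, final pH 4.39, clear solution. Oral vehicle was 0.5% methylcellulose/0.2% Tween 80 in water, opaque suspension. Plasma sampled at 0.25, 0.5, 1, 2, 4, 8 and 24 h. Plasma protein-precipitated with internal standard in acetonitrile, then LC-MS/MS. n = 3 mice per time point, mean.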

Series [5] can be described thus: In vivo PROTAC activity at CRBN/SMARCA2 in female athymic nude mouse xenografted with human NCI-H2023 cells harboring SMARCA4 mutant assessed as SMARCA2 degradation at 5 mg/kg, po administered once daily via gavage for 19 days by Western blotting analysis relative to control. It is filed as functional. The conditions noted are these: time 19 day. An outline of the steps: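 Female nude mice aged 6–8 weeks carried subcutaneous flank xenografts in PBS/Matrigel 1:1: H2023 at 10 × 10^6 cells or HCC515 at 5 × 10^6 cells. Randomised below 200 mm3. 5 mg/kg or vehicle given by oral gavage once daily for 19 days in 0.5% methylcellulose with Tween-80 (0.2% for H2023, 1% for HCC515). Tumours collected 24 h after dosing. SMARCA2 measured by Western blot against β-actin, relative to vehicle.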

For series [6], the target named is T1, Protein cereblon/SWI/SNF-related matrix-associated actin-dependent regulator of chromatin subfamily A member 2 (Homo sapiens, UniProt P51531+Q96SW2). Kind of series: PROTAC activity at CRBN/SMARCA2 in human H322 cells harboring SMARCA4 mutant assessed as induction of SMARCA2 degradation at 0.1 uM in presence of MLN4924 by immunoblot analysis. It is filed as cell-based.

Series [7] concerns NCI-H2030. Kind of series: Synergistic antitumor activity against human NCI-H2030 cells harboring KRAS G12C mutant/SMARCA4 mutant assessed as inhibition of colony formation incubated for 8 days in presence of sotorasib by clonogenic growth assay. The settings on record: time 8.0 day. It is filed as functional, cell-based. An outline of the steps:
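H2030 clonogenic assay over 8 days with 2-fold dilutions of sotorasib, test agent, or both. Crystal violet staining, total colony area normalized. Synergy scored as Bliss/Lowe consensus, >10 taken as synergy.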

The target of series [8] is Transcriptional coactivator YAP1 (Homo sapiens) (UniProt P46937). The experiment in a line: Induction of YAP1 phosphorylation at S127 residue in human H322 cells harboring SMARCA4 mutant at 0.1 uM incubated for 96 hrs by immunoblot analysis. It is filed as cell-based. The settings on record: filed as activator.
Series [9] can be described thus: In vivo PROTAC activity at CRBN/SMARCA2 in female athymic nude mouse xenografted with human NCI-H2030 cells harboring SMARCA4 mutant assessed as SMARCA2 degradation at 5 mg/kg, po administered once daily via gavage for 17 days by Western blotting analysis relative to control. The conditions noted are these: time 17 day. It is filed as functional. The method in brief: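 H2030 cells (10 × 10^6, PBS/Matrigel 1:1) implanted subcutaneously in the flank of female nude mice. Randomised below 200 mm3. 5 mg/kg or vehicle given by oral gavage once daily for 17 days in 10% DMSO/40% PEG300/1% Tween-80/49% saline. Tumours collected 24 h after dosing. SMARCA2 measured by Western blot against β-actin, relative to vehicle.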

The nature of series [10]: Drug metabolism in mouse liver microsomes assessed as Mono-oxygenation mediated M2 metabolite formation at 10 uM incubated for 60 mins by LC-UV-HRMS analysis. The series is classed as ADME, Microsome. The conditions noted are these: 1 h. An outline of the steps: (§1)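 Compound at 10 μM incubated with mouse liver microsomes at 37 °C for 60 min. Metabolites detected by LC-UV-HRMS, structures proposed from MS and MS2 data, and each metabolite given as a percentage.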
A general note: Microsomes from liver hold many membrane-bound enzymes, among them those of drug oxidation.

Series [11] in a line: Drug concentration in CRBN I391V mutant mouse plasma at 80 mg/kg, po administered once daily for 3 days and measured at 24 hrs post last dose. The series is classed as ADME, organism-based. The settings on record: time 3 day. The method in brief: (§2)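 Oral dosing once daily for 3 days: 5–80 mg/kg in C57BL/6 mice, 10–80 mg/kg in CrbnI391V mice. Euthanized 24 h after last dose. Plasma drug level measured. Spleen SMARCA2 by Western blot against actin loading control, relative to vehicle.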

Series [12] is described as follows: In vivo PROTAC activity at CRBN/SMARCA2 in C57BL/6 mouse assessed as induction of SMARCA2 degradation in spleen at 80 mg/kg, po administered once daily via gavage for 3 days by Western blotting analysis relative to control. It is filed as functional. The settings on record: time 3 day. The method in brief: as §2
Series [13] is described as follows: Drug metabolism in mouse liver microsomes assessed as oxidative dealkylation and mono-oxygenation mediated M3 metabolite formation at 10 uM incubated for 60 mins by LC-UV-HRMS analysis. It is filed as ADME, Microsome. The conditions noted are these: 1 h. An outline of the steps: as §1
The nature of series [14]: In vivo PROTAC activity at CRBN/SMARCA2 in female athymic nude mouse xenografted with human NCI-H1568 cells harboring SMARCA4 mutant assessed as SMARCA2 degradation at 40 mg/kg, po administered once daily via gavage for 13 days by Western blotting analysis relative to control. The series is classed as functional. The settings on record: time 13 day. An outline of the steps: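 H1568 cells (2 × 10^6, PBS/Matrigel 1:1) implanted subcutaneously in the flank of female nude mice aged 6–8 weeks. Randomised at about 60 mm3 tumour volume. 40 mg/kg or vehicle given by oral gavage once daily for 13 days in 0.5% methylcellulose/Tween-80, sonicated. Tumours collected 24 h after dosing. SMARCA2 measured by Western blot against β-actin, relative to vehicle.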

The nature of series [15]: Drug metabolism in mouse liver microsomes assessed as Mono-oxygenation and hydrogenation mediated M1 metabolite formation at 10 uM incubated for 60 mins by LC-UV-HRMS analysis. It is filed as ADME, Microsome. The settings on record: 1 h. An outline of the steps: as §1
In series [16] the target is Transcriptional coactivator YAP1 (Homo sapiens) (UniProt P46937). Kind of series: Induction of YAP1 phosphorylation at S127 residue in human H322 cells harboring SMARCA4 mutant at 1 uM incubated for 96 hrs by immunoblot analysis. It is filed as cell-based. The settings on record: filed as activator.
The nature of series [17]: Toxicity in immunocompromised mouse xenografted with human NCI-H1568 cells assessed as drug tolerance at 80 mg/kg, administered once daily for 21 days. It is filed as organism-based. The conditions noted are these: in vivo, 504 h, time 21 day.
Series [18] concerns the target T1, Protein cereblon/SWI/SNF-related matrix-associated actin-dependent regulator of chromatin subfamily A member 2. The experiment in a line: PROTAC activity at CRBN/SMARCA2 in human H322 cells harboring SMARCA4 mutant assessed as induction of SMARCA2 degradation at 1 uM in presence of MLN4924 by immunoblot analysis. The series is classed as cell-based.

The source made the active and inactive calls. No cut-off for these calls is given here. Where only a bound is given, the exact number is not on record here.

Sequence of Transcriptional coactivator YAP1 (Homo sapiens) (P46937 whole entry): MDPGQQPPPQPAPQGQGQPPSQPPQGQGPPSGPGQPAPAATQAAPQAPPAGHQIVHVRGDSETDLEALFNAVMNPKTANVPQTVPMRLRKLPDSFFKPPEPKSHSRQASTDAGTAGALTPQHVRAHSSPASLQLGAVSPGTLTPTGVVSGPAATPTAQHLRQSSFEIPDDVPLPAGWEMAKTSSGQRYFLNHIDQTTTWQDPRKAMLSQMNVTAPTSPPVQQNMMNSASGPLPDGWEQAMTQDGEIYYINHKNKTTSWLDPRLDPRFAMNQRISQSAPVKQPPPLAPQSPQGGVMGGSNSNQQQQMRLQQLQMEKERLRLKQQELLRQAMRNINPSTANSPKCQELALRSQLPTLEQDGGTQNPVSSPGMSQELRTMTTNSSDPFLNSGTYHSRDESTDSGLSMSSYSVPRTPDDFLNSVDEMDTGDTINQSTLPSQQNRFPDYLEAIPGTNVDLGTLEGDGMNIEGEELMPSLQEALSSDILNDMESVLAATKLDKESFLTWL

With `Nc1nnc(-c2ccccc2O)cc1N1CCN(Cc2ccc(N3CCN(CCOc4cccc5c4C(=O)N(C4CCC(=O)NC4=O)C5=O)CC3)c(F)c2)CC1` (stereo not drawn), the outcome (in series [1]; in the series with NCI-H2030 [7]; in [8]) was Active. For the same compound, the Activity in series [2] is on record as below 20%; in [5], 76%; in series [9] it was 40%. The inhibition result in the series with NCI-H2030 [3] is “Active”. Besides, the t1/2 in series [4] was 6 h. For the same compound, the outcome in series [6] was inactive.
Turning to `Nc1nnc(-c2ccccc2O)cc1N1CCN(Cc2ccc(N3CCC(CN4CCN(c5ccc6c(c5)C(=O)N(C5CCC(=O)NC5=O)C6=O)CC4)CC3)c(F)c2)CC1` (stereo not drawn), the Drug metabolism entry in series [10], in [13] and in series [15] was “metabolite_detected” each time. Besides, the concentration at 72 h in [11] came out at 2450 nM. For the same compound, the Activity in [12] is listed as 70%; in series [14], 50%; in series [17], “Non-toxic”. Besides, in series [16], the result was Active. The result in series [18] was inactive.
